Experimental data from PMC2818319 (Bioorganic & medicinal chemistry letters, 2009).
Each block holds one molecule with its values, some of them ahead of it.

Legend:
integrin CD11b/CD18 = integrin CD11b/CD18 (Homo sapiens, UniProt P11215); test: adhesion of K562 CD11b/CD18 cells to immobilized Fibrinogen; assay type: cell-based; conditions: for EC50: read-out: EC50 (Effective Concentration for 50% increase in cell adhesion), K562 CD11b/CD18 cells, ligand Fg, NB=No increase in binding of K562 CD11b/CD18 cells to ligand Fg
Summary of the method: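 K562 cells stably transfected with wild-type integrin CD11b/CD18. Adhesion to immobilized ligand is measured in the presence of test compound. Secondary validation used two ligands, Fg and iC3b. For the analogue series, EC50 (μM) was derived from the increase in adhesion to Fg; absence of any increase was reported as no binding.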

integrin CD11a/CD18 = integrin CD11a/CD18 (Homo sapiens, UniProt P20701); test: adhesion of K562 CD11a/CD18 cells to immobilized ICAM-1; assay type: cell-based; conditions: for selectivity for integrin CD11b/CD18 over CD11a/CD18: K562 CD11b/CD18 vs K562 CD11a/CD18 cell adhesion
Summary of the method: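 K562 cells stably transfected with wild-type integrin CD11a/CD18. Test compound obtained as pure powder and assessed for its ability to increase adhesion of these cells to immobilized ICAM-1. This is compared with adhesion of K562 CD11b/CD18 cells to judge selectivity.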

[1] = target: recombinant αA-domain of CD11b/CD18 (Homo sapiens, UniProt P11215); test: binding of purified recombinant αA-domain to immobilized Fg; conditions: in words

- EC50 (integrin CD11b/CD18): > 50 µM
SMILES: COC(=O)CN1C(=O)S/C(=C\c2ccc(Sc3ccccc3)o2)C1=O [compound 5]

- level of K562 CD11b/CD18 cell-adhesion in secondary assays (integrin CD11b/CD18; ligands Fg and iC3b): high levels
- selectivity for integrin CD11b/CD18 over CD11a/CD18 (integrin CD11a/CD18): two-fold higher selectivity
SMILES: CCOC(=O)CN1C(=O)S/C(=C\c2ccc(-c3ccc(Cl)cc3Cl)o2)C1=O [compound 2]

- EC50 (integrin CD11b/CD18): > 50 µM
SMILES: CCOC(=O)CN1C(=O)S/C(=C\c2ccc(-c3ccc(C(=O)O)cc3C)o2)C1=O [compound 11]

- agonist activity in words (integrin CD11b/CD18; K562 CD11b/CD18 cell adhesion): inactive
- EC50 (integrin CD11b/CD18): > 50 µM
SMILES: COC(=O)C(C)N1C(=O)S/C(=C\c2ccc(-c3ccc(Cl)cc3Cl)o2)C1=O (stereo not shown) [compound 13]

- EC50 (integrin CD11b/CD18): > 50 µM
SMILES: COC(=O)CN1C(=O)S/C(=C\c2ccc(-c3ccc(C(=O)O)cc3)o2)C1=O [compound 12]

- EC50 (integrin CD11b/CD18): > 50 µM
SMILES: NS(=O)(=O)c1ccc(N2C(=O)S/C(=C\c3ccc(Cc4ccccc4)o3)C2=O)cc1 [compound 22]

- EC50 (integrin CD11b/CD18): > 50 µM
SMILES: CCOC(=O)CN1C(=O)S/C(=C\c2ccc(N3CCOCC3)o2)C1=O [compound 3]

- binding of αA-domain to immobilized Fg [1]: increasing its binding to immobilized Fg
- ligand efficiency (BEI) (integrin CD11b/CD18): 14
- selectivity for integrin CD11b/CD18 over CD11a/CD18 (integrin CD11a/CD18): high selectivity
- increase of K562 CD11a/CD18 cell adhesion to ICAM-1 (integrin CD11a/CD18; in words): no appreciable binding
SMILES: CCOC(=O)CN1C(=O)S/C(=C\c2ccc(-c3ccccc3)o2)C1=O [compound 6]
